The results in this text go back to ChEMBL document CHEMBL1153490, “Spiroadamantyl 1,2,4-trioxolane, 1,2,4-trioxane, and 1,2,4-trioxepane pairs: relationship between peroxide bond iron(II) reactivity, heme alkylation efficiency, and antimalarial activity” (Bioorg Med Chem Lett, 2009).

In brackets after ≈: the same amount, converted by molar mass.

Assay [1] is described as follows: Induction of heme alkylation measured within 30 seconds by visible spectrophotometry. Also on record: concentration or dose not given beside the values.
The test system of assay [2] is Plasmodium falciparum (NF54). The assay can be described thus: Antimalarial activity against chloroquine-sensitive Plasmodium falciparum NF54.
The test system of a further assay is Plasmodium berghei. The assay can be described thus: Antimalarial activity as reduced parasitaemia after 3 days against Plasmodium berghei infected NMRI mice (Mus musculus) at 100 mg/kg peroral dose. The settings on record: route oral. Format: functional. The arrangement: scale not given: the % may be the effect or the level left. The essentials: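 Groups of three P. berghei-infected NMRI mice were dosed orally one day post-infection at 100 mg/kg. Compounds were dissolved or suspended in 3% ethanol and 7% Tween 80.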

The next assay has as its system Plasmodium falciparum. The assay can be described thus: Antimalarial activity against chloroquine-resistant Plasmodium falciparum K1 […]. Format: functional, organism-based.

A word on the IC50: it is the concentration at which inhibition is half-maximal. Take `c1ccc([C@H]2CCOC3(OO2)C2CC4CC(C2)CC3C4)cc1` (stereo not given in full): the Activity in assay [1] was 1%. For the same molecule, in assay [2], the IC50 was more than 1 mg/L.
For `C[C@@]1(c2ccccc2)OOC2(O1)C1CC3CC(C1)CC2C3` (stereo not given in full), the results for the Activity (in assay [1]; in the assay with Plasmodium berghei) were 67% and 99%, respectively. The IC50 in the assay on Plasmodium falciparum turned out to be 0.0029 mg/L (≈ 0.0101 µM); in assay [2] it was 0.0034 mg/L (≈ 0.0119 µM).
As for `C1CCC2(CC1)COC1(OO2)C2CC3CC(C2)CC1C3` (stereo not given), the figures for the Activity (in assay [1]; with Plasmodium berghei) were 45% and 0%, respectively. The figures for the IC50 (with Plasmodium falciparum; in assay [2]) were 0.054 mg/L (≈ 0.194 µM) and 0.044 mg/L (≈ 0.158 µM), respectively.
`CC(C)(N)CNC(=O)C[C@H]1CC[C@]2(CC1)OO[C@]1(O2)C2CC3CC(C2)CC1C3` yielded an Activity in assay [1] of 83%.
In the assay with Plasmodium berghei, `C[C@@H]1CC[C@H]2[C@@H](C)C(=O)O[C@@H]3O[C@@]4(C)CC[C@@H]1[C@]32OO4` [ARTEMISININ] showed an Activity of 98%. For the same molecule, the IC50 in assay [2] was determined as 0.0028 mg/L (≈ 0.00992 µM).
For `C1CC[C@]2(CC1)CCO[C@]1(OO2)C2CC3CC(C2)CC1C3`, the Activity amounted to 25% in assay [1] and 0% with Plasmodium berghei. This molecule had an IC50 in assay [2] of more than 1 mg/L.
Turning to `C1CCC2(CC1)OOC1(O2)C2CC3CC(C2)CC1C3` (stereo not given), the Activity in assay [1] was 86%; with Plasmodium berghei it was more than 99.99%. This molecule showed an IC50 in assay [2] of 0.0014 mg/L (≈ 0.0053 µM).
Consider `c1ccc([C@H]2COC3(OO2)C2CC4CC(C2)CC3C4)cc1` (stereo not given in full), for which the Activity in assay [1] is 55%; with Plasmodium berghei, 96%. Also, the results for the IC50 (with Plasmodium falciparum; in assay [2]) were 0.0091 mg/L (≈ 0.0318 µM) and 0.019 mg/L (≈ 0.0663 µM), respectively.
As to `c1ccc([C@@H]2OOC3(O2)C2CC4CC(C2)CC3C4)cc1` (stereo not given in full), the Activity in assay [1] worked out at 50%; with Plasmodium berghei, 25%. For the same molecule, the IC50 in the assay on Plasmodium falciparum was 0.4 mg/L (≈ 1.47 µM); in assay [2], more than 1 mg/L.
Molecule `C[C@]1(c2ccccc2)COC2(OO1)C1CC3CC(C1)CC2C3` (stereo not given in full) registered an Activity in the assay with Plasmodium berghei of 0%. Besides, the IC50 turned out to be 0.019 mg/L (≈ 0.0632 µM) in the assay with Plasmodium falciparum and 0.022 mg/L (≈ 0.0732 µM) in assay [2].
